Tests used:
NIH3T3 = test: Highest tested nontoxic concentration (maximum tolerated dose) against NIH3T3 cells in XTT assay; format: functional, Mus musculus
In short: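 Untransformed NIH 3T3 cells were seeded at 2500 cells/well. Cells were incubated 48 h at 37 °C, then XTT with phenazine methosulfate was added. XTT reduction served as the measure of live cells.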

[1] = biological target: Protein farnesyltransferase (Homo sapiens, UniProt P49354+P49356); test: Inhibition of Farnesyltransferase; format: protein-complex assay
[2] = biological target: Geranylgeranyl transferase type I (Homo sapiens, UniProt P49354+P53609); test: Inhibition of Geranylgeranyl transferase type I; format: protein-complex assay
Rat1 = test: Inhibition of anchorage-independent growth of H-Ras-transformed rat-1 cells in soft agar; format: functional, cell-based

Row | IC50 [1] | IC50 [2] | Compound | MTD (NIH3T3) | IC50 (Rat1)
1 | 84 nM | 25.8 µM | CSCC[C@H](NC(=O)[C@@H]1Cc2ccccc2CN1C(=O)[C@@H](NC(=O)c1c[nH]cn1)C(C)C)C(=O)O |  | 
2 | 20 nM | 106 µM | CC(C)(C)[C@H](NCCCc1cnc[nH]1)C(=O)N1Cc2ccccc2C[C@H]1C(=O)N[C@@H](CCC(N)=O)C(=O)O |  | 
3 | 114 nM | 17.4 µM | CSCC[C@H](NC(=O)[C@@H]1Cc2ccccc2CN1C(=O)[C@@H](NCc1c[nH]cn1)C(C)C)C(=O)O |  | 
4 | 4.4 nM | 168 µM | CC(C)(C)[C@H](NC(=O)CCc1c[nH]cn1)C(=O)N1Cc2ccccc2C[C@H]1C(=O)N[C@@H](CCC(N)=O)C(=O)O |  | 
5 | 6800 nM |  | CSCC[C@H](NC(=O)[C@H](Cc1ccccc1)NC(=O)[C@@H](NC(=O)[C@@H](N)Cc1cnc[nH]1)C(C)C)C(=O)O |  | 
6 | 3.4 nM | 30.5 µM | CC(C)(C)[C@H](NCCc1c[nH]cn1)C(=O)N1Cc2ccccc2C[C@H]1C(=O)N[C@@H](CCC(N)=O)C(=O)O |  | 3.2 µM

Row | Compound | IC50 [1] | IC50 [2] | MTD (NIH3T3) | IC50 (Rat1)
7 | CSCC[C@H](NC(=O)[C@@H]1Cc2ccccc2CN1C(=O)[C@@H](NC(=O)Cc1c[nH]cn1)C(C)C)C(=O)O | 6.6 nM | 2.02 µM | >150 µM | 50 µM
8 | CSCC[C@H](NC(=O)[C@@H]1Cc2ccccc2CN1C(=O)[C@@H](NCCc1c[nH]cn1)C(C)C)C(=O)O | 0.79 nM | 0.234 µM | >150 µM | 3.8 µM
9 | CC(C)(C)[C@H](NC(=O)Cc1c[nH]cn1)C(=O)N1Cc2ccccc2C[C@H]1C(=O)N[C@@H](CCC(N)=O)C(=O)O | 28 nM |  | >150 µM | 3.9 µM

— ChEMBL document CHEMBL1129732, “Potent, cell active, non-thiol tetrapeptide inhibitors of farnesyltransferase” (J Med Chem, 1996)
